HTRA1 inh – blocks human HTRA1 serine peptidase; Q92743; recombinant HTRA1, FP-rhodamine activity-based probe, fluorescence polarization; inhibition, % at 5.96 µM; actives 0.5% (n = 340,000); in the data active = inhibition above about 36%;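 also: 0% = enzyme with DMSO and 100% = wells lacking enzyme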
mABHD4 FP – inhibitors of mouse ABHD4. Q8VD66. purified mABHD4, FP-Rh probe fluorescence polarization. inhibition, % at 8.92 µM. actives 0.54% (n = 370,000). AID 720543;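 active = inhibition exceeding the mean over every tested compound plus 3 SD, cut at about 30% in these data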;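 also: 0% = plate median of compound wells and 100% = S159A mutant with DMSO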
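System: mouse ABHD4 enzyme, wild type / Medium: HEPES pH 7.0, NaCl, Pluronic buffer / Reagent: FP-Rh activity-based fluorescent probe / Control set: S159A mutant high control, sample median low control / Detection: fluorescence polarization with parallel and perpendicular emission, 525/598 nm / Schedule: 45 min + 60 min at 25 °C / Compound dosing: 8.92 µM, single dose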
PRMT1 inh – inhibitors of human PRMT1 | recombinant PRMT1, activity-based probe fluorescence polarization | actives 1.3% (n = 370,000) | inhibition, % at 2.79 µM | Q99873;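 active = inhibition above about 21% made by adding two undisclosed values, limit read from the data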
Target sequence (Q99873 whole entry, looked up): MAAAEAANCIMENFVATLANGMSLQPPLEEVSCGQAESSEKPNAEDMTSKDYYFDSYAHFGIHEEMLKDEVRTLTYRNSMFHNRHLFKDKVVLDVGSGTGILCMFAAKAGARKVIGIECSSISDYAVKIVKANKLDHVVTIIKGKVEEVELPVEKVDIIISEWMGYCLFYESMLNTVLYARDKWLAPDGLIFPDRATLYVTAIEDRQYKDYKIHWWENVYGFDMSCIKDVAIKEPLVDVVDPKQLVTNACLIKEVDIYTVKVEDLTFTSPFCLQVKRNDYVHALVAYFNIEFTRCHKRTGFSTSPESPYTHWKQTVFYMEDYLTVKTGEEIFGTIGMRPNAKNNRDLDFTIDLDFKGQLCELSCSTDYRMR
PAD4 inh – PAD4 (human) enzyme inhibition; Q9UM07; recombinant PAD4, RCA probe fluorescence polarization; actives 0.41% (n = 330,000); inhibition, % at 6.36 µM;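 active = percent inhibition above a cutoff equal to the mean of all tested compounds plus 3 SD, cut at about 15% in these data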;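 also: 0% = PAD4 with RCA probe and DMSO and 100% = probe without PAD4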
SIAE inh – human SIAE inhibition, primary screen. Q9HAT2. SIAE FP-Rh probe binding, fluorescence polarization. inhibition, % at 9.66 µM. actives 0.69% (n = 370,000). AID 1053197;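 active = inhibition above a cutoff: mean of compounds within the control limits plus 3 SD of those, cut at about 17% in these data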;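 also: 0% = plate median of compound wells and 100% = probe without SIAE protein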
TCR-CD3 inh – inhibitors of human TCR-CD3 interaction | actives 0.37% (n = 360,000) | inhibition, % at 9.4 µM | TAMRA-labeled TCR probe fluorescence, biochemical; in the data active = inhibition above about 19%;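 also: recombinant mutant TCR 2C K166C tagged with TAMRA read by polarization; 0% = receptor in buffer alone and 100% = receptor with positive control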
ABHD4 confirm – ABHD4 (mouse) inhibition, FP confirmation | shares compounds with mABHD4 FP | purified mABHD4, FP-Rh probe fluorescence polarization | inhibition, % at 8.92 µM | actives 55% (n = 1,800) | AID 720658;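 active = mean inhibition across replicates above the hit cutoff set in the primary screen, cut at about 30% in these data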;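 also: 0% = wild-type ABHD4 with DMSO and 100% = catalytically dead S159A mutant with DMSO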
Numbers without * were called inactive; . = no result shown; ! = not confirmed by another sample. Most compounds without a hit are left out; they make up all but 2.9% or so of the library.

SMILES	HTRA1 inh	mABHD4 FP	PRMT1 inh	PAD4 inh	SIAE inh	TCR-CD3 inh	ABHD4 confirm
CCOC(=O)N1CCN(C(=O)C[C@H]2C(=O)N(CCCOC)C3=CCCC[C@@]32C(=O)OCC)CC1	.	5	1	.	2	.	.
COc1ccccc1OC(C)C(=O)Nc1nc(-c2ccc(S(=O)(=O)N3CCOCC3)cc2)cs1 (centres undefined)	-31	-19	-2	-1	-14	8	.
C#CCNC(=O)C[C@H]1C(=O)N(CCc2ccc(Cl)cc2)C2=CCCC[C@@]21C(=O)OCC	.	3	0	.	-2	.	.
COc1ccc(C2Nc3ccccc3C(=O)N2Cc2ccco2)cc1COc1ccccc1C (centres undefined)	.	-18	3	.	-11	.	.
CCC(C)NC(=O)CNc1nnnn1-c1ccccc1 (centres undefined)	.	1	-5	.	3	.	.
CC(C)N1CC2(CC(c3ccccc3C(F)(F)F)=NO2)CN1C(=O)c1ccco1 (centres undefined)	5	31*	1	.	-2	10	21
CN(C)S(=O)(=O)c1ccc2nc(COCc3nc4ccc(S(=O)(=O)N(C)C)cc4[nH]3)[nH]c2c1	.	0	-5	.	-12	.	.
COc1ccc(NC(=O)C(c2cc3c(cc2[N+](=O)[O-])OCO3)N(C)Cc2ccccc2)cc1 (centres undefined)	-23	67*	2	7	15	16	-27
CCC(C)N(C(=O)Cn1nc(Cc2ccncc2)c2ccccc2c1=O)C(C)CC (centres undefined)	.	0	-2	.	0	.	.
COc1ccc(NC(=O)C(c2cc3c(cc2[N+](=O)[O-])OCO3)N2CCN(C=O)CC2)cc1 (centres undefined)	5	31*	-2	4	9	2	0
N#CC1=C(N)Oc2cc(N)ccc2C1c1ccccc1Cl (centres undefined)	3	30*	4	.	1	0	-4
CCN(CC)S(=O)(=O)c1ccc(N2CCCCC2)c(NC(=O)C2CSC3(C)CCC(=O)N23)c1 (centres undefined)	-9	40*	3	.	3	0	36*
COc1cccc(/C=N/Nc2nccnc2Cl)c1O	1	30*	-1	.	-1	1	41*
CCN(c1cccc(C)c1)C(C(=O)Nc1ccc(OC)cc1)c1cc2c(cc1[N+](=O)[O-])OCO2 (centres undefined)	-20	-2	3	-4	5	-2	.
COc1ccc(-n2cc(COC(=O)NCCc3c[nH]c4ccccc34)nn2)cc1	.	-7	-5	.	1	.	.
O=C1NN(c2ccc(Cl)c(Cl)c2)C(=O)/C1=C/c1ccc(-c2ccccc2C(=O)O)o1	2	31*	7	.	4	-4	65*
CCN(C(=O)COC(=O)/C=C/c1ccc(OC)c(OC)c1)c1c(N)n(Cc2ccccc2)c(=O)[nH]c1=O	5	-5	5	.	1	-10	.
O=C(COC(=O)c1cc(S(=O)(=O)N2CCCC2)ccc1O)Nc1ccc(SC(F)F)cc1	-23	31*	9	2	-20	2	17
O=C(CNc1ccc2ccccc2c1)N/N=C/c1ccccn1	.	39*	4	-4	15	-2	12
O=C(NNC(=S)NC(=O)c1ccco1)c1ccc(NC(=O)c2ccccc2)cc1	-19	4	-2	-5	2	13	.
O=C1NN(c2cccc(Br)c2)C(=O)/C1=C/c1ccc(-c2cc([N+](=O)[O-])ccc2O)o1	6	.	.	-2	.	.	.
COc1ccc(NC(=O)c2sc(NC(=O)COc3ccccc3)nc2C)cc1	-5	50*	-2	-2	-9	-1	60*
CCOc1cc(S(=O)(=O)n2cc(-c3ccc(F)cc3)c(N)n2)cc(OCC)c1OCC	-36	49*	0	0	-2	7	65*
CCOc1ccc(-n2c(SCC(=O)Nc3ccc(S(=O)(=O)Nc4nccs4)cc3)nnc2-c2ccco2)cc1	.	-27	6	.	-23	.	.
COc1ccc(NC(=O)CSc2nnc(-c3cccs3)o2)cc1Cl	.	-3	2	.	-1	.	.
COc1ccc(CNc2cc(C)ccc2C)c(OC)c1OC	2	3	0	0	4	6	.
CCOC(=O)[C@]12CCCCC/C=C\1N(CCc1ccc(Cl)cc1)C(=O)[C@H]2CC(=O)NCc1cccs1	.	-6	-2	.	-2	.	.
CC/C(C)=N/Nc1nc2c(c(=O)[nH]c(=O)n2C)n1Cc1ccccc1	11	34*	-1	3	-4	9	18
